Compounds with a hit are over-represented: about 2% of the library has one in this group of screens.
Myeloid diff MLP = induction of myeloid progenitor differentiation, primary screen, cell-based, flow cytometry, MLPCN library; ER-HoxA9 myeloid progenitors, lysozyme-GFP differentiation; calls only at 10 µM; hit rate 1% among 360,000; AID 624256, 2012;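 active means normalized GFP-positive differentiation at or above the plate's own cutoff, the solvent-only control mean plus 3 SD; inconclusive means no clear call, values can overlap the other calls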;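 further: cells exposed to compound for four days before flow analysis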
T cell HTS = modulators of CD8 T cell-vesicle binding, primary screen, mouse 2C CD8+ T cells, flow cytometry; 2C CD8+ T cell-vesicle binding; stronger effect = lower value; hit rate 0.068% among 330,000; AID 2052, 2009; response (vesicle binding), % at 7 µM;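 active means response, share of CD8 T cells binding vesicles, and their 90th percentile fluorescence all below set limits, cut at about 80% in these data, passing the limit was not always enough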;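 further: values below 100% mean blocked vesicle binding to the CD8+ T cells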
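Assay system – 2C mouse CD8+ T cells · Also added – QL9-loaded Drosophila micro-vesicles · Timing – Cell–vesicle co-incubation 1.5 h at 37 °C, staining 20 min on ice · Signal – flow cytometry of vesicle-bound cells · Measure – percent CD8+ FL2 mean versus row control · Controls – Peptide-free naked vesicles (low) and QL9 vesicles with 0.7% DMSO vehicle (high)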
NR2E3 ag-1 = NR2E3 agonists in two-hybrid cells, primary screen, cell-based, luminescence, CHO-S, Gal4-NCOR/VP16-NR2E3. luciferase. inhibition of corepressor binding, % at 3.98 µM. hit rate 0.35% among 360,000;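 active means inhibition above the mean of all tested compounds plus 3 SD, cut at about 70% in these data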;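 further: 0% = DMSO with NR2E3 transfected cells and 100% = cells lacking NR2E3 construct; higher means lower luciferase signal from less NR2E3 corepressor binding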
Target sequence (Q9Y5X4 whole entry, looked up, the tested form may be a part): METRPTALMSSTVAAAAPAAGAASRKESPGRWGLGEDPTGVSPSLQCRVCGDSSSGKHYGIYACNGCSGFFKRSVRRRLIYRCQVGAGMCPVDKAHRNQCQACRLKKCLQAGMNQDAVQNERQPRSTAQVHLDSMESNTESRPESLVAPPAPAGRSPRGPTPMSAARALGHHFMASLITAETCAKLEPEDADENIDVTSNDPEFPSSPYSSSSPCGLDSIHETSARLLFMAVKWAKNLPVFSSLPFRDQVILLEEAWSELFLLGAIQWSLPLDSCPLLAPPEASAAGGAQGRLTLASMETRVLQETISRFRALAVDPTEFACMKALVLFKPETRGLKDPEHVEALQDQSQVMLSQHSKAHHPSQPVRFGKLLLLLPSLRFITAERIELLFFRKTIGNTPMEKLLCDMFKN
NR2E3 ag-2 = inhibitors of NR2E3-RetCOR corepressor binding, primary screen, NR2E3 agonist project, biochemical, TR-FRET, GST-NR2E3, biotin-RetCOR; 1536-well; inhibition of corepressor binding, % at 4.78 µM; hit rate 0.12% among 320,000;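 active means percent inhibition above the cutoff of mean plus 3 SD of all tested compounds, set per screening campaign, cut at about 20% in these data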;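 further: 0% = DMSO wells and 100% = biotin wells as full block of FRET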
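Material – GST-tagged NR2E3 plus biotinylated RetCOR corepressor · Quantity – NR2E3 fusion 1.35 nM · Times – 5 h incubation at 4 °C · Medium – pH 7.5 Tris-based buffer · Technique – TR-FRET, Eu(K)-anti-GST donor, streptavidin-D2 acceptor, ex 340, em 617/671 nm · Benchmarks – high control biotin, low control 0.6% DMSO · Format – 1536-well plates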
FXN GAA850 act = FXN promoter activators, primary screen, cell-based, luciferase luminescence, HEK293 lucGAA850. HEK293 lucGAA850 FXN promoter luciferase reporter, 24 h; percent of 10 µM SAHA response. activation, % at 6 µM. hit rate 0.56% among 360,000. AID 540364, 2011;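 active means activation above the average of all compounds screened plus 3 SD, cutoff fixed separately per campaign, cut at about 7.5% in these data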;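 further: 0% = DMSO wells and 100% = 10 µM SAHA wells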
Numbers without * were called inactive; i = inactive; ? = inconclusive; nt = no result shown; + = active, no number; ! = not active in a repeat.

SMILES	Myeloid diff MLP	T cell HTS	NR2E3 ag-1	NR2E3 ag-2	FXN GAA850 act
CCOC(=O)C1CCN(Cc2ccc3ccccc3c2)CC1	i	807	-7	nt	0
COc1ccc(N2CCN(C(=O)COC(=O)/C=C/c3ccc(C(F)(F)F)cc3)CC2)cc1	+	299	-24	-1	0
NNC(=O)c1ccc(Cn2cc(Br)c(N)n2)cc1	+	162	-6	3	1
Cc1ccc(C(=O)N/C(=C\c2ccc(-c3ccc(Br)cc3)o2)C(=O)NCCCN(C)C)cc1	+	197	16	-2	2
COc1cc(C=C2C(=O)c3ccccc3C2=O)cc(OC)c1OC	+	239	-54	-2	0
O=C1C=C(c2ccccc2)C(=O)N1Nc1ccccc1	i	118	-23	-3	4
Nc1ccc2c3c(cccc13)-c1ccccc1-2	+	nt	-92	nt	2
O=S(=O)(c1ccc(N2CCN(c3ccc(F)cc3)CC2)cc1)N1CCCC1	i	306	-14	3	-3
COc1cnc(-c2cccc(C(F)(F)F)c2)c(NC(=O)c2cc3ccccc3s2)n1	i	nt	-26	nt	-3
CCn1c(=O)c2[nH]c(SC)nc2n(CC)c1=O	i	nt	-12	nt	4
COCCCNCCCOc1ccc(C)cc1Br	+	197	-2	0	-6
COC(=O)[C@H]1[C@H]2C[C@@H]3c4[nH]c5cc(OC)ccc5c4CCN3C[C@H]2C[C@@H](OC(=O)c2ccc(N)cc2)[C@@H]1OC	+	305	-25	6	-4
CC(=O)COc1ccc2c(c1C)O/C(=C\c1ccco1)C2=O	+	168	-96	-2	-1
COC(=O)CS(=O)(=O)c1nnc([C@H](Cc2ccccc2)NC(=O)OC(C)(C)C)o1	i	144	-6	3	15*
COc1ccc(OC)c(CN2C(=O)CN(S(C)(=O)=O)CC2(C)C(=O)NC(C)C)c1 (stereo not given)	i	nt	nt	nt	nt
O=C(O)CCN1C(=O)/C(=C2\C(=O)N(Cc3ccccc3Cl)c3ccccc32)SC1=S	+	170	-19	nt	1
COCC(C)n1c(-c2ccc3c(c2)NC(=O)CO3)csc1=Nc1ccc(OC(F)F)cc1 (stereo not given)	+!	601	32	0	-6
CCOC(=O)c1cnn(-c2ccccn2)c1N	i	274	-97	7	2
O=C1c2ccccc2C(=O)c2c(/C=C/N3CCCCC3)ccnc21	+	nt	-12	nt	0
O=C(c1ccccc1F)N1CCCc2ccccc21	+	87	-13	-1	1
Cc1ccc2cc(F)c(F)c(F)c2n1	i	nt	-7	nt	nt
O=C(Nc1ccc(F)c(F)c1)NC1CCCCC1	i	i	-60	1	1
CSc1ccc(S(=O)(=O)Nc2ccc3c(c2)OCCO3)cc1	+	153	38	2	1
C=CCN1C(=O)/C(=c2\sc3nc(=O)c(Cc4ccccc4Cl)nn3c2=O)c2ccccc21	i	978	-10	-2	1
N#Cc1ccccc1Cn1cc(/C=N/Nc2ccc([N+](=O)[O-])cn2)c2ccccc21	+	189	29	3	-2
SMILES	Myeloid diff MLP	T cell HTS	NR2E3 ag-1	NR2E3 ag-2	FXN GAA850 act
CCOc1cc(/C=C/C(=O)N(CC)CC(=O)NCc2cccs2)cc(Cl)c1OC	nt	220	6	1	0
Nc1cc(C(=O)OCC(=O)c2ccc(CC(=O)N3CCOCC3)s2)ccc1Cl	i	0.0*	10	4	0
CCCCc1ccc(NC(=O)CC(C)=O)cc1	i	270	-8	1	1
COc1ccc(C2CC(=O)N(CC(=O)NCC3CCCO3)c3ccccc3S2)cc1OC (stereo not given)	i	402	-9	1	2
COc1cc(/C=C2\SC(=Nc3ccccc3)N(CCc3c[nH]c4ccccc34)C2=O)ccc1OC(C)C(=O)O (stereo not given)	i	114	-4	3	0
Cc1ccccc1C1C(C#N)=C2N=C(N)c3c(sc4c3CCCCC4)N2C2=C1C(=O)CC(C)(C)C2 (stereo not given)	+	286	-8	4	-1
CCOC(=O)c1ccc(NC(=O)c2ncn3c2C(=O)N[C@H](C)C3)cc1	+	nt	17	nt	1
COc1cc(CN2CCc3ccccc3C2)ccc1O	?	135	-14	0	-1
ON=C1c2ccccc2-c2ccccc21	i	208	-38	0	0
Cc1cc(N)ccc1-n1nc2ccccc2n1	+	408	-27	-2	-3
CCCCCCCCC(c1nc2ccccc2[nH]1)N1CCN=C1c1cc2ccccc2[nH]1 (stereo not given)	i	nt	2	nt	nt
N#Cc1c(NC(=O)c2cccnc2)sc2c1CCC2	+	213	-127	-1	-1
O=C(/C=C/c1ccc(F)cc1)N1CC[C@@]2(O)CCCC[C@H]2C1	+	218	-7	1	-1
CCOC(=O)[C@H]1[C@H]2COc3ccccc3[C@@H]2N2C(=O)CNC(=O)[C@@]12C	+	i	26	0	-1
O=C(Nc1nccs1)c1ccc(S(=O)(=O)NCc2cccs2)cc1	i	511	-5	5	3
CC(C)c1cc(C(=O)NCc2ccc(F)cc2)c(N)s1	i	nt	nt	nt	nt
CCOC(=O)c1c(C)[nH]c(C(=O)/C(C#N)=C/c2ccc(OCC)cc2)c1C	+	246	-9	1	2
COc1ccc(NC(=O)c2csc3c2CCCCC3)c(OC)c1	i	240	-34	5	3
Cc1cc(C)c(C(=O)N2CCC(N3CCC(C(=O)NC(C)C)CC3)CC2)o1	i	253	20	0	3
CC(=O)Nc1ccc(S(=O)(=O)CC(=O)CS(=O)(=O)c2ccc(NC(C)=O)cc2)cc1	i	nt	11	nt	1
CC(=O)Oc1ccc(C(=O)[C@H]2[C@H]3C(=O)N(c4ccc(C)cc4)C(=O)[C@H]3[C@@H]3C=CC=NN32)cc1	+	129	-49	-1	6
Cc1sc2nc(SCC(=O)c3cccs3)n(Cc3ccco3)c(=O)c2c1C	+	138	10	-1	2
Clc1ccc2nnc(Cl)n2n1	+	292	11	7	2
CC(=O)N1CCN(C(=O)c2cccc(S(=O)(=O)N3CCN(c4ccc(F)cc4)CC3)c2)CC1	i	208	-2	-1	1
CS(=O)(=O)N1CCC(C(=O)Nc2cc(Cl)ccc2Cl)CC1	i	271	-18	1	0

Bioassay records from PubChem.
